The text below walks through data of ChEMBL document CHEMBL3351926, “Altertoxins with potent anti-HIV activity from Alternaria tenuissima QUE1Se, a fungal endophyte of Quercus emoryi” (Bioorg Med Chem, 2014).

For data set [1], the system named is Human immunodeficiency virus 1. In words: Antiviral activity against HIV1 infected in human A3.01 cells assessed as inhibition of viral replication. The data set is classed as functional, organism-based. In short, it runs like this:
(§1)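 A3.01 T cells were infected with HIV-1 LAV in the presence of decreasing compound concentrations, lowered until viral replication reappeared. Virus in culture supernatants was measured by reverse transcriptase assay 9 days post-infection, the peak day for the untreated control. Replication was expressed as % of the untreated (concentration 0) control. Results are the mean and standard deviation of duplicate determinations, and IC50 was read from the dose–response curves.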

A short description of data set [2]: Therapeutic index, ratio of CC50 for human A3.01 cells to IC50 for HIV1 infected in human A3.01 cells. The data set is classed as cell-based. As to conditions: A3.01 cells (uninfected for CC50; HIV1-infected for IC50). In short, it runs like this: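 The index was calculated from A3.01 cytotoxicity data together with the IC50 for HIV-1 LAV replication in A3.01 cells. Replication was measured by supernatant reverse transcriptase assay 9 days post-infection on dose–response curves run in duplicate.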

The test system of data set [3] is Human immunodeficiency virus 1. Kind of data set: Antiviral activity against HIV1 infected in human A3.01 cells assessed as inhibition of viral replication at 1.5 ug/ml. The data set is classed as functional. In short, it runs like this:
(§2)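 A3.01 T lymphocytes were infected with HIV-1 LAV in the presence of compound at a single concentration, 1.5 or 0.5 μg/mL, chosen from the A3.01 cytotoxicity data. Supernatant virus was measured by reverse transcriptase assay, and inhibition was scored on the peak day of virus production. Controls were DMSO at a matching concentration, AZT at 10 and 20 μM, untreated infected cells and mock cells.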

In data set [4] the test system is Human immunodeficiency virus 1. Kind of data set: Antiviral activity against HIV1 infected in human A3.01 cells assessed as complete inhibition of viral replication at 2.20 uM. The data set is classed as functional, organism-based. In short, it runs like this: as §1
In data set [5] the test system is Human immunodeficiency virus 1. Kind of data set: Antiviral activity against HIV1 infected in human A3.01 cells assessed as inhibition of viral replication at 0.5 ug/ml. The data set is classed as functional. Summed up: as §2
In data set [6] the test system is Human immunodeficiency virus 1. In words: Antiviral activity against HIV1 infected in human A3.01 cells assessed as complete inhibition of viral replication at 20 uM. The data set is classed as functional, organism-based. Summed up: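 Human A3.01 T-lymphocytes infected with HIV-1 LAV strain while exposed to compound. Virus levels in culture supernatants measured by reverse transcriptase assay. Inhibition read on peak day of virus production, 9 days post-infection in the untreated control. Compared against untreated infected cells, DMSO vehicle at matching concentration, and uninfected mock cells.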

Data set [7] relates to Human immunodeficiency virus 1. In words: Antiviral activity against HIV1 infected in human A3.01 cells assessed as complete inhibition of viral replication at 1.50 uM. The data set is classed as functional, organism-based. Summed up: as §1

Each structure is given as a SMILES string. Activity calls are given as the source filed them. No cut-off for these calls is given here.

By IC50 is commonly meant the concentration needed to halve the response being measured. As a reminder, the inhibition is the relative decrease from the control value, in per cent. With `O=C1C[C@H](O)[C@@H]2c3c(ccc(O)c31)-c1ccc(O)c3c1[C@@]2(O)CCC3=O` [ALTERTOXIN I], in data set [1], the IC50 is 1420 nM. The selectivity ratio in data set [2] came out at 3. Besides, the inhibition at 1.5 µg/mL in data set [3] is 97%. The inhibition result in data set [4] was “Active”.

For `O=C1C[C@@H](O)[C@H]2c3c(ccc(O)c31)-c1ccc(O)c3c1[C@H]2[C@H]1O[C@H]1C3=O`, the IC50 in data set [1] came to 90 nM. Besides, in data set [2], the selectivity ratio was 50. Also, the inhibition at 1.5 µg/mL in data set [3] worked out at 97%.

As for `O=C1CC[C@]2(O)c3c(ccc(O)c31)-c1ccc(O)c3c1[C@H]2[C@H]1O[C@H]1C3=O`, the IC50 in data set [1] was determined as 210 nM. Further, the inhibition at 0.5 µg/mL in data set [5] was 97%. For the same compound, in data set [2], the selectivity ratio stood at 6.5.

On to `Cc1cn([C@H]2C[C@H](N=[N+]=[N-])[C@@H](CO)O2)c(=O)[nH]c1=O`, for which, in data set [6], the inhibition result is “Active”.

With `O=C1c2c(O)ccc3c2[C@H](c2ccc(O)c4c2[C@H]3[C@H]2O[C@H]2C4=O)[C@H]2O[C@@H]12`, the IC50 in data set [1] amounted to 290 nM. Also, in data set [7], the inhibition result is “Active”. Also, in data set [2], the selectivity ratio was 15. In data set [3], the inhibition at 1.5 µg/mL is 97%.

Turning to `O=C1C=C[C@H]2c3c(ccc(O)c31)-c1ccc(O)c3c1[C@H]2[C@H]1O[C@H]1C3=O`, in data set [3], the inhibition at 1.5 µg/mL is 33%.
